Legend:
Type in all cases: functional
MDA-MB-231 = assay: Cytotoxicity against human MDA-MB-231 cells assessed as growth inhibition after 48 hrs by SRB assay
Summary of the method: (§1)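 NCI 60-cell-line screen, five-dose stage: each cell line exposed for 48 h to five concentrations spanning five log steps; cellular protein measured by sulforhodamine B colorimetry. A time-zero cell control and plates without drug are used to derive GI50, TGI and LC50 from log-concentration dose-response curves.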

MCF7 = assay: Cytotoxicity against human MCF7 cells assessed as growth inhibition after 48 hrs by SRB assay; summary of the method: as §1
ACHN = assay: Cytotoxicity against human ACHN cells assessed as growth inhibition after 48 hrs by SRB assay
Summary of the method: (§2)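 NCI 60-cell-line five-dose screen at […]. Drug exposure was 48 h, followed by sulforhodamine B protein staining. GI50, TGI and LC50 were calculated against a time-zero control and untreated plates, with dose–response curves plotted from log10 concentration.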

SK-OV-3 = assay: Cytotoxicity against human SKOV3 cells assessed as growth inhibition after 48 hrs by SRB assay; summary of the method: as §1
IGROV-1 = assay: Cytotoxicity against human IGROV1 cells assessed as growth inhibition after 48 hrs by SRB assay; summary of the method: as §2
[1] = (§3) Cytotoxicity against human UACC257 cells assessed as growth inhibition after 48 hrs by SRB assay; details: UACC-257, 48 h
Summary of the method: (§4)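 NCI 60-cell-line screen, two stages. Five-dose testing at […]. Cellular protein measured by sulforhodamine B colorimetry after 48 h drug exposure. A time-zero control and drug-free plates are used to derive GI50, TGI and LC50 from dose-response curves plotted as log10 concentration per cell line.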

UACC-257 = assay: as §3; summary of the method: as §4
SK-MEL-5 = assay: Cytotoxicity against human SK-MEL-5 cells assessed as growth inhibition after 48 hrs by SRB assay; summary of the method: as §1
SK-MEL-28 = assay: Cytotoxicity against human SK-MEL-28 cells assessed as growth inhibition after 48 hrs by SRB assay; summary of the method: as §1
SK-MEL-2 = assay: Cytotoxicity against human SK-MEL-2 cells assessed as growth inhibition after 48 hrs by SRB assay; summary of the method: as §1
MDA-MB-435 = assay: Cytotoxicity against human MDA-MB-435 cells assessed as growth inhibition after 48 hrs by SRB assay; summary of the method: as §1
Malme-3M = assay: Cytotoxicity against human MALME-3M cells assessed as growth inhibition after 48 hrs by SRB assay; summary of the method: as §2
U-251 = assay: Cytotoxicity against human U251 cells assessed as growth inhibition after 48 hrs by SRB assay; summary of the method: as §4
SNB-75 = assay: Cytotoxicity against human SNB75 cells assessed as growth inhibition after 48 hrs by SRB assay; summary of the method: as §4
SNB-19 = assay: Cytotoxicity against human SNB19 cells assessed as growth inhibition after 48 hrs by SRB assay; summary of the method: as §4
SW-620 = assay: Cytotoxicity against human SW620 cells assessed as growth inhibition after 48 hrs by SRB assay; summary of the method: as §4
KM12 = assay: Cytotoxicity against human KM12 cells assessed as growth inhibition after 48 hrs by SRB assay; summary of the method: as §2
HT-29 = assay: Cytotoxicity against human HT-29 cells assessed as growth inhibition after 48 hrs by SRB assay; summary of the method: as §2
COLO 205 = assay: Cytotoxicity against human COLO205 cells assessed as growth inhibition after 48 hrs by SRB assay; summary of the method: as §2
NCI-H226 = assay: Cytotoxicity against human NCI-H226 cells assessed as growth inhibition after 48 hrs by SRB assay; summary of the method: as §1
HOP-62 = assay: Cytotoxicity against human HOP62 cells assessed as growth inhibition after 48 hrs by SRB assay; summary of the method: as §2
A549 = assay: Cytotoxicity against human A549 cells assessed as growth inhibition after 48 hrs by SRB assay; summary of the method: as §2
SR = assay: Cytotoxicity against human SR cells assessed as growth inhibition after 48 hrs by SRB assay; summary of the method: as §4
MOLT-4 = assay: Cytotoxicity against human MOLT4 cells assessed as growth inhibition after 48 hrs by SRB assay; summary of the method: as §1
K562 = assay: Cytotoxicity against human K562 cells assessed as growth inhibition after 48 hrs by SRB assay; summary of the method: as §2
HL-60(TB) = assay: Cytotoxicity against human HL-60(TB) cells assessed as growth inhibition after 48 hrs by SRB assay
Summary of the method: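 NCI 60-cell panel five-concentration stage (0.01, 0.1, 1, 10, 100) in HL-60(TB). Cellular protein was measured by sulforhodamine B colorimetry after 48 h of exposure. A time-zero cell control and untreated plates allowed calculation of GI50, TGI and LC50. These were read from log10 concentration dose-response curves.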

CAKI-1 = assay: Cytotoxicity against human CAKI-1 cells assessed as cell growth at 10 uM after 48 hrs by SRB assay; details: CAKI-1, 48 h, read-out: Activity
[2] = read-out: LC50 (the source's name)

CCCSc1nc2ccc3c(c2[nH]1)C(=O)c1ccccc1C3=O
growth inhibition (GI) (MDA-MB-231): Dose-dependent effect
GI50 (MDA-MB-231; MDA-MB-231, 48 h): 5.14 µM
LC50 (MDA-MB-231; MDA-MB-231, 48 h): > 100 µM
TGI (MDA-MB-231; MDA-MB-231, 48 h): > 100 µM
growth inhibition (GI) (MCF7): Dose-dependent effect
GI50 (MCF7; MCF7, 48 h): 57 µM
LC50 (concentration killing 50% of cells) (MCF7; MCF7, 48 h): > 100 µM
TGI (MCF7; MCF7, 48 h): > 100 µM
GI50 (ACHN): 2.69 µM
TGI (ACHN): 42.8 µM
growth inhibition (GI) (ACHN): Dose-dependent effect
CC50 (ACHN; [2]): > 100 µM
growth inhibition (GI) (SK-OV-3): Dose-dependent effect
GI50 (SK-OV-3; SK-OV-3, 48 h): 3.22 µM
LC50 (concentration killing 50% of cells present at time zero) (SK-OV-3; SK-OV-3, 48 h): > 100 µM
TGI (SK-OV-3; SK-OV-3, 48 h): 20.5 µM
growth inhibition (GI) (IGROV-1): Dose-dependent effect
GI50 (IGROV-1; IGROV-1, 48 h): 4.03 µM
LC50 (IGROV-1; IGROV-1, 48 h): > 100 µM
TGI (IGROV-1; IGROV-1, 48 h): > 100 µM
GI50 [1]: > 100 µM
LC50 [1]: > 100 µM
TGI [1]: > 100 µM
growth inhibition (GI) (UACC-257): Dose-dependent effect
growth inhibition (GI) (SK-MEL-5): Dose-dependent effect
GI50 (SK-MEL-5; SK-MEL-5, 48 h): > 100 µM
LC50 (concentration killing 50% of cells relative to time zero) (SK-MEL-5; SK-MEL-5, 48 h): > 100 µM
TGI (SK-MEL-5; SK-MEL-5, 48 h): > 100 µM
growth inhibition (GI) (SK-MEL-28): Dose-dependent effect
GI50 (SK-MEL-28; SK-MEL-28, 48 h): > 100 µM
LC50 (SK-MEL-28; SK-MEL-28, 48 h): > 100 µM
TGI (SK-MEL-28; SK-MEL-28, 48 h): > 100 µM
growth inhibition (GI) (SK-MEL-2): Dose-dependent effect
GI50 (SK-MEL-2; SK-MEL-2, 48 h): 15.9 µM
LC50 (50% lethal concentration) (SK-MEL-2; SK-MEL-2, 48 h): > 100 µM
TGI (SK-MEL-2; SK-MEL-2, 48 h): > 100 µM
growth inhibition (GI) (MDA-MB-435): Dose-dependent effect
GI50 (MDA-MB-435; MDA-MB-435, 48 h): > 100 µM
LC50 (MDA-MB-435; MDA-MB-435, 48 h): > 100 µM
TGI (MDA-MB-435; MDA-MB-435, 48 h): > 100 µM
GI50 (Malme-3M): 4.27 µM
TGI (Malme-3M): > 100 µM
growth inhibition (GI) (Malme-3M): Dose-dependent effect
CC50 (Malme-3M; [2]): > 100 µM
growth inhibition (GI) (U-251): Dose-dependent effect
GI50 (U-251; U-251, 48 h): 7.05 µM
TGI (U-251; U-251, 48 h): > 100 µM
CC50 (U-251; U-251, 48 h, read-out: LC50 (the source's name)): > 100 µM
growth inhibition (GI) (SNB-75): Dose-dependent effect
GI50 (SNB-75; SNB-75, 48 h): 2.64 µM
LC50 (SNB-75; SNB-75, 48 h): 98.1 µM
TGI (SNB-75; SNB-75, 48 h): 6.43 µM
growth inhibition (GI) (SNB-19): Dose-dependent effect
GI50 (SNB-19; SNB-19, 48 h): 9.35 µM
LC50 (SNB-19; SNB-19, 48 h): > 100 µM
TGI (SNB-19; SNB-19, 48 h): > 100 µM
growth inhibition (GI) (SW-620): Dose-dependent effect
GI50 (SW-620; SW-620, 48 h): > 100 µM
LC50 (SW-620; SW-620, 48 h): > 100 µM
TGI (SW-620; SW-620, 48 h): > 100 µM
growth inhibition (GI) (KM12): Dose-dependent effect
GI50 (KM12; KM12, 48 h): > 100 µM
TGI (KM12; KM12, 48 h): > 100 µM
CC50 (KM12; KM12, 48 h, read-out: LC50 (the source's name)): > 100 µM
growth inhibition (GI) (HT-29): Dose-dependent effect
GI50 (HT-29; HT-29, 48 h): > 100 µM
TGI (HT-29; HT-29, 48 h): > 100 µM
CC50 (HT-29; HT-29, 48 h, read-out: LC50 (the source's name)): > 100 µM
growth inhibition (GI) (COLO 205): Dose-dependent effect
GI50 (COLO 205; COLO 205, 48 h): > 100 µM
LC50 (COLO 205; COLO 205, 48 h): > 100 µM
TGI (COLO 205; COLO 205, 48 h): > 100 µM
growth inhibition (GI) (NCI-H226): Dose-dependent effect
GI50 (NCI-H226; NCI-H226, 48 h): 4.37 µM
LC50 (NCI-H226; NCI-H226, 48 h): > 100 µM
TGI (NCI-H226; NCI-H226, 48 h): > 100 µM
growth inhibition (GI) (HOP-62): Dose-dependent effect
GI50 (HOP-62; HOP-62, 48 h): 1.94 µM
LC50 (concentration killing 50% of cells relative to time zero) (HOP-62; HOP-62, 48 h): 9.36 µM
TGI (HOP-62; HOP-62, 48 h): 4.27 µM
growth inhibition (GI) (A549): Dose-dependent effect
GI50 (A549; A549, 48 h): 6.37 µM
LC50 (concentration killing 50% of cells) (A549; A549, 48 h): > 100 µM
TGI (A549; A549, 48 h): > 100 µM
GI50 (SR): 4.63 µM
LC50 (50% lethal concentration) (SR): > 100 µM
TGI (SR): > 100 µM
growth inhibition (GI) (SR): Dose-dependent effect
growth inhibition (GI) (MOLT-4): Dose-dependent effect
GI50 (MOLT-4; MOLT-4, 48 h): > 100 µM
LC50 (50% lethal concentration) (MOLT-4; MOLT-4, 48 h): > 100 µM
TGI (MOLT-4; MOLT-4, 48 h): > 100 µM
growth inhibition (GI) (K562): Dose-dependent effect
GI50 (K562; K562, 48 h): 36.4 µM
TGI (K562; K562, 48 h): > 100 µM
CC50 (K562; K562, 48 h, read-out: LC50 (the source's name)): > 100 µM
growth inhibition (GI) (HL-60(TB)): Dose-dependent effect
GI50 (HL-60(TB); HL-60, 48 h): 68.4 µM
LC50 (HL-60(TB); HL-60, 48 h): > 100 µM
TGI (HL-60(TB); HL-60, 48 h): > 100 µM
growth at 10 µM (CAKI-1): 45.5%
